Structures are written as SMILES. Bounds are passed on as bounds.

The target of experiment [1] is T1, Glucocorticoid receptor (Homo sapiens) (UniProt P04150).
T1 sequence (whole entry): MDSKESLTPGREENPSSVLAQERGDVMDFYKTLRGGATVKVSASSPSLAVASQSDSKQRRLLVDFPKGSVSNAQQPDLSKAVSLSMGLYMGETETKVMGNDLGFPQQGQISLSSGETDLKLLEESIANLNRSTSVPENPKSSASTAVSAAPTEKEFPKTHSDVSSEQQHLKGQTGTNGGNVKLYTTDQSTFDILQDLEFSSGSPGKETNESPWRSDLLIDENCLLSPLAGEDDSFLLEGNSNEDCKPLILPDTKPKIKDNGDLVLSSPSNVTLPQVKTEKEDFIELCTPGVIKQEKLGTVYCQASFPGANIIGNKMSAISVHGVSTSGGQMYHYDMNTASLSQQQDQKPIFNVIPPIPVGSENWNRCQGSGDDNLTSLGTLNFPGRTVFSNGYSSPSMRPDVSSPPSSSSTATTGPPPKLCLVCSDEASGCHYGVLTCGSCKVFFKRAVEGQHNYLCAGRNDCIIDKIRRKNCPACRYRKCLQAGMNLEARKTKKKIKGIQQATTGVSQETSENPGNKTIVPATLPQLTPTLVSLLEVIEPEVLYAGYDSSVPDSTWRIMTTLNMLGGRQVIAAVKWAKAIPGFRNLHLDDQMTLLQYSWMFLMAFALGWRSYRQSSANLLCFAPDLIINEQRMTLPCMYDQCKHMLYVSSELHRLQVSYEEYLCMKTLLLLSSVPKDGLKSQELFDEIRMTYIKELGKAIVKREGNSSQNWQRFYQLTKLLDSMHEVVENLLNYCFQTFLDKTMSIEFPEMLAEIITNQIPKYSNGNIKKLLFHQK
In words: Agonist activity at glucocorticoid receptor in human A549 cells assessed as inhibition of IL-1beta-induced NF-kappaB dependent E-selectin activation by luciferase reporter gene assay relative to dexamethasone. Type of experiment: cell-based.

The target in experiment [2] is T2, Glucocorticoid receptor (Homo sapiens, UniProt P04150).
T2 sequence (P04150 whole entry): T1 sequence (whole entry)
In words: Binding affinity to glucocorticoid receptor (unknown origin) by fluorescence polarization assay. On the technique in general: Fluorescence polarisation rises when a labelled molecule tumbles more slowly, as on binding a larger partner.

In experiment [3] the target is T2, Glucocorticoid receptor. Put plainly: Agonist activity at glucocorticoid receptor in human A549 cells assessed as inhibition of IL-1beta-induced NF-kappaB dependent E-selectin activation by luciferase reporter gene assay. In kind it is cell-based. In general terms: A reporter such as luciferase makes a cellular process visible.
Experiment [4] deals with T2, Glucocorticoid receptor. In words: Agonist activity at glucocorticoid receptor in human A549 cells assessed as inhibition of PMA-induced AP-1 activation by luciferase reporter gene assay. In kind it is cell-based.
In experiment [5] the target is T2, Glucocorticoid receptor. In words: Transactivation of glucocorticoid receptor ligand binding domain (unknown origin) transfected in human HeLa cells assessed as activation of NP-1 by GAL4 luciferase reporter gene assay. In kind it is cell-based.
For experiment [6], the target named is T1, Glucocorticoid receptor (Homo sapiens). Put plainly: Transactivation of glucocorticoid receptor ligand binding domain (unknown origin) transfected in human HeLa cells assessed as activation of NP-1 by GAL4 luciferase reporter gene assay relative to dexamethasone. Type of experiment: cell-based. Put shortly:
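HeLa line (NP-1) stably transfected with a GR ligand binding domain chimera in a GAL4 luciferase reporter system, run in agonist mode. Direct GR-LBD activation read as increased luciferase activity. Means of two or more experiments in triplicate.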

The target is the same in experiment [7]. In words: Agonist activity at glucocorticoid receptor in human A549 cells assessed as inhibition of PMA-induced AP-1 activation by luciferase reporter gene assay relative to dexamethasone. Type of experiment: cell-based. Put shortly:
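A549 lung epithelial cells stably carrying a luciferase reporter with 5 copies of the AP-1 response element; AP-1 induced with PMA (15 ng/ml). Compound inhibition of induction read as decreased luciferase. […] Means of two or more experiments in triplicate.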

A further experiment has as its target T3, Androgen receptor (Homo sapiens, UniProt P10275).
T3 sequence (P10275 whole entry): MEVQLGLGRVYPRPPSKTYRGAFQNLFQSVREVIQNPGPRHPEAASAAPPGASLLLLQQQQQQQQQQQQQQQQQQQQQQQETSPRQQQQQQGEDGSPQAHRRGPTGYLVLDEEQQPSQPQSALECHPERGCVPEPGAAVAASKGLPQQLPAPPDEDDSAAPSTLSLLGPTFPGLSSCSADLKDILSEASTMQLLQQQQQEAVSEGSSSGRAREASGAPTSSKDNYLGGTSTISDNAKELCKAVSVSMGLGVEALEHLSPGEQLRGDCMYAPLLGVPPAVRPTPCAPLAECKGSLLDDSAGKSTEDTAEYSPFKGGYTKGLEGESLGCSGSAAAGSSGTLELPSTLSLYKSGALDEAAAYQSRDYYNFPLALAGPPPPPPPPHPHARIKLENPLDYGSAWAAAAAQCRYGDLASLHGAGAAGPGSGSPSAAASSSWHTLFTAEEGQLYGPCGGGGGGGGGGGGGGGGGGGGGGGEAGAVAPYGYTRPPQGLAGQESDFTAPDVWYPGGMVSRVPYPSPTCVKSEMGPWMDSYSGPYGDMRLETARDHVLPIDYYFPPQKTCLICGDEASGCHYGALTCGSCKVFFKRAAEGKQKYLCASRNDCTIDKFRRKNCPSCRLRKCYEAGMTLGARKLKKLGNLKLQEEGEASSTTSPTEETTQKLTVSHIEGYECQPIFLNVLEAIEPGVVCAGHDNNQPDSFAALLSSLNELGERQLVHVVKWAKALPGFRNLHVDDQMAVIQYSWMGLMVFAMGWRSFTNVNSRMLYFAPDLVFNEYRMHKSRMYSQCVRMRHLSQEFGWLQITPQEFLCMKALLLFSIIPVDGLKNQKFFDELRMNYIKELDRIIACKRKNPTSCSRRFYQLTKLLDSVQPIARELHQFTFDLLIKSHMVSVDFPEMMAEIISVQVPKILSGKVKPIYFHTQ
Put plainly: Binding affinity to androgen receptor (unknown origin) by fluorescence polarization assay. Put shortly:
(§1)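 Fluorescence polarization competition between test compound and a fluorescently labeled ligand for full-length receptor or its ligand binding domain. IC50 from a four-parameter logistic fit of the polarization signal, converted to Ki with Cheng–Prusoff […]. Means of duplicate experiments.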

The target in another experiment is T4, Progesterone receptor (Homo sapiens, UniProt P06401).
T4 sequence (P06401 whole entry): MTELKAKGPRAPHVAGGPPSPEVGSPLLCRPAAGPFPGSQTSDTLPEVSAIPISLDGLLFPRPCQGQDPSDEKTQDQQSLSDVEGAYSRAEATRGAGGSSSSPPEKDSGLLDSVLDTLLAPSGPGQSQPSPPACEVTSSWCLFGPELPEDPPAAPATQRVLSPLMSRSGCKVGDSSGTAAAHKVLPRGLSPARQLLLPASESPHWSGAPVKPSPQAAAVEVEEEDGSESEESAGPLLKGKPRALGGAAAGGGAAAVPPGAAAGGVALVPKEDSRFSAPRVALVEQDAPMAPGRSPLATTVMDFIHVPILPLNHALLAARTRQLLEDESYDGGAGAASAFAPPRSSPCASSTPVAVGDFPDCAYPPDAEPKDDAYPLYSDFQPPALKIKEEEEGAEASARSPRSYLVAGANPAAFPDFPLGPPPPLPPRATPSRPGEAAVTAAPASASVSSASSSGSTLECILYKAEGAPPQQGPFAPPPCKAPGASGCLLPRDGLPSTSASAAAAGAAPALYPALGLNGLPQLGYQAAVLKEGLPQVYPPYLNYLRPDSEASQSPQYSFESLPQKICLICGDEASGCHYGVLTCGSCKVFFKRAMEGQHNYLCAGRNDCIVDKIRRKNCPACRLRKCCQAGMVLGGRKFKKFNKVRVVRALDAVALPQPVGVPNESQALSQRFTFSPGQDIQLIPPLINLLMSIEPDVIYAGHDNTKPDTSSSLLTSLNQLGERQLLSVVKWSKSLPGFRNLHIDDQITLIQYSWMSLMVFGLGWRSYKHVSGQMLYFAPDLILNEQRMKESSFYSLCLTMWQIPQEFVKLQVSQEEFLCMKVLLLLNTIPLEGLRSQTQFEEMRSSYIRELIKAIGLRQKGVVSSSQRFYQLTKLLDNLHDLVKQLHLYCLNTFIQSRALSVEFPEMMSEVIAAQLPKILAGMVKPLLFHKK
Put plainly: Binding affinity to progesterone receptor (unknown origin) by fluorescence polarization assay. In a few lines:
as §1

The species entered for experiment [8] is Homo sapiens. Put plainly: Selectivity ratio of Ki for progesterone receptor (unknown origin) to Ki for glucocorticoid receptor (unknown origin).
Experiment [9] is filed under the species Homo sapiens. Put plainly: Selectivity ratio of Ki for androgen receptor (unknown origin) to Ki for glucocorticoid receptor (unknown origin).

By Ki is commonly meant a dissociation constant, usually derived from enzyme kinetics or from competition with a known ligand. What is called EC50 is the concentration that produces a half-maximal response. In the case of `CC(C)(C(=O)Nc1nccs1)[C@H](c1ccccc1)c1ccc2c(cnn2-c2ccc(F)cc2)c1`, the Efficacy in experiment [1] stood at 81%; in [6] it was 59%; in experiment [7], 56%. The compound further gave a Ki at Glucocorticoid receptor [2] of 7.9 nM. Further, the EC50 amounted to 58 nM at Glucocorticoid receptor [3], 400 nM at Glucocorticoid receptor [4] and 435 nM on Glucocorticoid receptor [5].

In the case of `CC(C)(C(=O)Nc1nncs1)[C@@H](c1ccccc1)c1ccc2[nH]ncc2c1`, the values for the Efficacy in experiment [1], in experiment [6] and in [7] were 77%, 41% and 79%, respectively. The compound also came in with a Ki at Glucocorticoid receptor [2] of 2.7 nM. For the same compound, the EC50 on Glucocorticoid receptor [3] was 15 nM; at Glucocorticoid receptor [4], 24 nM; at Glucocorticoid receptor [5] it was 208 nM.

Turning to `CC(C)(C(=O)Nc1nncs1)[C@H](c1ccccc1)c1ccc2[nH]ncc2c1`, the Efficacy is less than 30% in experiment [1], less than 30% in experiment [6] and 35% in [7]. The affinity on Glucocorticoid receptor [2] corresponds to a Ki of 13 nM. For the same compound, the figures for the EC50 on Glucocorticoid receptor [3], on Glucocorticoid receptor [4] and on Glucocorticoid receptor [5] were more than 5000 nM, 617 nM and more than 10000 nM, respectively.

With `CC(C)(C(=O)Nc1nccs1)[C@@H](c1ccccc1)c1ccc2c(cnn2-c2ccc(F)cc2)c1`, the Efficacy in [1] amounted to 97%; in [6], 94%; in [7], 92%. This compound also registered a Ki at Glucocorticoid receptor [2] of 6 nM. Moreover, the EC50 at Glucocorticoid receptor [3] is 0.5 nM; at Glucocorticoid receptor [4], 1.4 nM; at Glucocorticoid receptor [5], 7.6 nM.

As to `CCCC(c1ccc2c(cnn2-c2ccc(F)cc2)c1)C(C)(C)C(=O)Nc1nncs1` (racemic), the values for the Ki on Androgen receptor and at Progesterone receptor were 2510 nM and 109 nM, respectively. Also, the Ratio Ki was 10 in the experiment listed under Homo sapiens [8] and more than 1000 in the experiment filed under Homo sapiens [9]. Besides, at Glucocorticoid receptor [4], the EC50 was found to be 18 nM. Also, in experiment [7], the Efficacy was 60%.

With `CC(C)(C(=O)Nc1nncs1)C(c1ccccc1)c1ccc2c(cnn2-c2ccncc2)c1` (racemic), the Efficacy in experiment [1] was 56%; in experiment [6] it was less than 30%; in experiment [7] it was 56%. For the same compound, the Ki at Glucocorticoid receptor [2] came out at 1.9 nM. Besides, the EC50 on Glucocorticoid receptor [3] was 78 nM; at Glucocorticoid receptor [4] it was 106 nM; at Glucocorticoid receptor [5], more than 10000 nM.

As for `CC(C)CCn1ncc2cc(C(c3ccccc3)C(C)(C)C(=O)Nc3nncs3)ccc21` (racemic), the Efficacy in experiment [1] was found to be 87%; in [6], 66%; in experiment [7], 96%. Moreover, on Glucocorticoid receptor [2], the Ki was determined as 5.7 nM. In addition, the EC50 on Glucocorticoid receptor [3] was determined as 49 nM; on Glucocorticoid receptor [4], 45 nM; at Glucocorticoid receptor [5] it was 132 nM.

As for `CC(C(=O)Nc1nncs1)[C@@H](c1ccccc1)c1ccc2c(cnn2-c2ccc(F)cc2)c1` (single isomer, unassigned; diastereomer 2), the Ki on Androgen receptor stood at 243 nM; on Progesterone receptor, 214 nM.

As to `CC(C(=O)Nc1nncs1)[C@@H](c1ccccc1)c1ccc2c(cnn2-c2ccc(F)cc2)c1` (single isomer, unassigned; diastereomer 3), the Ki on Androgen receptor is more than 4170 nM; on Progesterone receptor it was 22 nM.

Values taken from ChEMBL document CHEMBL2424628, “Discovery of potent and selective nonsteroidal indazolyl amide glucocorticoid receptor agonists” (Bioorg Med Chem Lett, 2013).
